The values below come from paper PMC11809490 (RSC Advances, 2025).

In one data set the test system is HEK293. The data set is described as follows: MTT assay, cytotoxicity to normal cells. It is filed as cell-based, human. The essentials: (§1)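 Cells in medium with 10% FBS, streptomycin and penicillin; 5000 cells per well. After 12 h, test compounds added at 0.1–40 μM, with 0.1% DMSO as vehicle, for 48 h. Then serum-free medium and MTT (5 mg mL−1) at 4:1 for 4 h at 37 °C. Formazan dissolved in DMSO, absorbance at 570 nm, normalized to DMSO control. IC50 from sigmoidal variable-slope nonlinear regression.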

Data set [1] relates to C4-2 cells. The data set is described as follows: Clonogenic assay. It is filed as cell-based, human. Particulars: 10 μM or 20 μM, 10 days. An outline of the steps:
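1000 C4-2 cells plated per well and exposed to test compound at 10 or 20 μM. […] Incubated 10–12 days, washed with PBS and fixed in cold methanol:acetic acid (3:1) for 5–10 min. Colonies photographed for number and size. Run in duplicate.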

The next data set deals with p-53 and c-jun. The data set is described as follows: Level of p-53 and c-jun. It is filed as cell-based.
The test system of data set [2] is C4-2 cells. The data set is described as follows: Intracellular ROS levels, H2DCFDA staining. Particulars: 10 μM and 20 μM, 48 h. It is filed as cell-based, human. The essentials:
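C4-2 cells on coverslips got DMSO, test compound or H2O2 (10 μM) for 48 h. The figure legend gives test compound at 10 and 20 μM. Cells washed with PBS and loaded with H2DCFDA (2 μM final) in PBS, 40 min at 37 °C. Green signal imaged in FITC channel and expressed relative to DMSO. Three independent replicates; Student's t-test.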

The subject of a further data set is PC3. The data set is described as follows: MTT assay, cytotoxicity. It is filed as cell-based, human. Particulars: Homo sapiens, PC-3, 48 h, read-out: IC50 PC3. The essentials: as §1
In the next data set the test system is MCF7. The data set is described as follows: MTT assay, cytotoxicity. Particulars: Homo sapiens, MCF7, 48 h, read-out: IC50 MCF7. It is filed as cell-based, human. The essentials: as §1
In a further data set the test system is 22Rv1. The data set is described as follows: MTT assay, cytotoxicity. It is filed as cell-based, human. Conditions: Homo sapiens, 22Rv1, 48 h, read-out: IC50 22Rv1. An outline of the steps: as §1
The subject of data set [3] is C4-2 cells. The data set is described as follows: Acridine orange/ethidium bromide assay. It is filed as cell-based, human. Conditions: 10 and 20 μM, 48 h. The essentials: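 C4-2 cells (0.25 × 10^5) seeded on 12 mm coverslips for 12 h, then given DMSO or test compound (10 and 20 μM) for 48 h. After PBS wash, stained with AO (100 μg mL−1) plus EB (100 μg mL−1) in PBS for 20 min. Washed and imaged by fluorescence microscopy: FITC channel for green (AO, all cells), TRITC for red (EB, dead cells).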

The test system of the next data set is C4-2. The data set is described as follows: MTT assay, cytotoxicity. It is filed as cell-based, human.
The subject of data set [4] is C4-2 cells. The data set is described as follows: JC-1 staining, mitochondrial depolarization. It is filed as cell-based, human. Conditions: 10 μM or 20 μM, 48 h. An outline of the steps:
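C4-2 cells (0.25 × 10^5) on 12 mm coverslips, seeded 12 h, then exposed to DMSO or test compound (10 or 20 μM) for 48 h. After PBS wash, incubated with JC-1 (2 μM) in PBS for 20 min. Imaged in FITC and TRITC channels: orange aggregates mark polarized mitochondria, green marks depolarized.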

For the next data set, the system named is tubulin in C4-2 cells. The data set is described as follows: Tubulin immunofluorescence. Conditions: 10 μM and 20 μM, 48 h. It is filed as cell-based, human. The essentials: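 Fixed and permeabilized with ice-cold methanol. Blocked 1 h in 2% BSA/1% Triton X-100 in PBS. Tubulin antibody overnight at 4 °C, then FITC goat anti-mouse secondary 3 h in the dark. Imaged in FITC and DAPI channels.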

The subject of data set [5] is prostate, breast, epithelial cancer cells. The data set is described as follows: MTT assay, all tested cancer cell lines together. It is filed as cell-based, human. An outline of the steps: as §1
The test system of another data set is HCT-8. Particulars: cited from earlier work.
For the next data set, the system named is A-549. Particulars: cited from earlier work.
The test system of a further data set is MDA-MB-231. Particulars: cited from earlier work.
A further data set concerns P388. Conditions: cited from earlier work.

≈ marks a conversion by molar mass, not a printed value. Entries after “also recorded” stand apart in the source; their conditions may differ. Like-named read-outs stand apart in the source and are kept apart here.

Take `CCCOc1ccc2[nH]cc(C(=O)C(C#N)=Cc3cn(CC)c4ccccc34)c2c1` [21j, 3-(1-Ethyl-1H-indol-3-yl)-2-(5-propoxy-1H-indole-3-carbonyl)acrylonitrile]: the “cytotoxicity to normal HEK293 cells, in words” value in the data set with HEK293 was “no notable impact”. In addition, the IC50 with HEK293 (Homo sapiens, HEK293, 48 h, read-out: IC50 HEK293) was above 40000 nM; in the data set with PC3, 5600 nM; with MCF7 it was 1200 nM; in the data set on 22Rv1, 2900 nM; in the data set on C4-2 (Homo sapiens, C4-2, 48 h, read-out: IC50 C4-2, MTT, 48 h treatment, 0.1-40 μM), 900 nM; in the data set with C4-2 (read-out: IC50 C4-2, MTT, 48 h treatment, 0.1-40 μM) it was 980 nM. For the same compound, in the data set on C4-2 cells [1], the “number and size of colonies” value was “significantly inhibited the number and size of colonies; also recorded: inhibits colony formation”. The “level of p-53 and c-jun” value with p-53 and c-jun is “upregulate the level of p-53 and c-jun”. In the data set on C4-2 cells [2], the “ROS levels (DCFDA)” value is given as “robust increase in ROS levels; also recorded: raises the levels of ROS”. The “cell death / apoptosis by AO-EB staining” value with C4-2 cells [3] was “robust cell death; also recorded: induced substantial apoptosis”. Also, the “mitochondrial depolarization (JC-1)” value in the data set with C4-2 cells [4] is listed as “induced significant mitochondrial depolarization; also recorded: induces mitochondrial depolarization”. Further, the “tubulin assembly (β-tubulin antibody staining)” value in the data set with tubulin in C4-2 cells is given as “significant loss of tubulin assembly; also recorded: increases tubulin depolymerization”. The “cytotoxicity against the tested cancer cells, in words (SAR)” value in data set [5] was “significantly enhanced cytotoxicity; also recorded: most effective compound across all cancer cell lines tested”.

With `CN1C[C@@H](c2c[nH]c3cc(Br)ccc23)N(C)C[C@@H]1c1c[nH]c2cc(Br)ccc12` [Dragmacidin B], the “IC50 HCT-8” value in the data set with HCT-8 was 1 to 10 µg/mL. In addition, the “IC50 A-549” value in the data set on A-549 was 1 to 10 µg/mL. Besides, in the data set on MDA-MB-231, the “IC50 MDA-MB-231” value was 1 to 10 µg/mL. For the same compound, the “IC50 P388” value with P388 is 15 µg/mL (≈ 29.9 µM).
